Laboratory results published in ChEMBL document CHEMBL1949575, “Sclareol exhibits anti-inflammatory activity in both lipopolysaccharide-stimulated macrophages and the λ-carrageenan-induced paw edema model” (J Nat Prod, 2012).
Converted amounts (≈) assume the structure as drawn. The source made the active and inactive calls. The calls are words filed in the database; no cut-off is given here.

Tests used:
[1] = system: Mus musculus; assay: Antiinflammatory activity in ICR mouse assessed as inhibition of carrageenan-induced decrease in GPx activity in liver at 10 mg/kg, ip administered 30 mins before carrageenan challenge measured after 5 hrs; format: functional, organism-based; parameters: dose 10 mg/kg
In short: (§1)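 Liver catalase, SOD and GPx activities determined 5 h after intrapaw carrageenan in ICR mice given drug i.p. 30 min beforehand. Indomethacin 10 mg/kg as positive control.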

[2] = system: Mus musculus; assay: Antiinflammatory activity in ICR mouse assessed as inhibition of carrageenan-induced iNOS protein expression in paw at 10 mg/kg, ip administered 30 mins before carrageenan challenge by Western blotting relative to control; format: functional; settings: route intraperitoneal
In short: (§2)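 Male ICR mice (18−25 g, n = 6 per group) given drug or saline i.p. 30 min before 50 μL of 1% carrageenan into the right hind paw plantar side. Paw soft tissue was homogenized in CHAPS buffer with protease inhibitors. About 30 μg protein run on 10% SDS-PAGE, immunoblotted for iNOS or COX-2, ECL detection, normalized to β-actin. Indomethacin 10 mg/kg as positive control.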

[3] = system: Mus musculus; assay: Antiinflammatory activity in ICR mouse assessed as inhibition of carrageenan-induced TNFalpha level in paw serum at 10 mg/kg, ip administered 30 mins before carrageenan challenge measured after 5 hrs by ELISA; format: functional, organism-based; parameters: dose 10 mg/kg
In short: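 ICR mice (n = 6) dosed i.p. 30 min before intraplantar 1% carrageenan; blood collected at sacrifice and stored at −80 °C. Serum TNF-α quantified by commercial ELISA, reported in pg/mL from the standard-curve regression. Indomethacin 10 mg/kg as reference.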

[4] = system: Mus musculus; assay: Antiinflammatory activity in ICR mouse assessed as inhibition of carrageenan-induced decrease in CAT activity in liver at 10 mg/kg, ip administered 30 mins before carrageenan challenge measured after 5 hrs; format: functional, organism-based; parameters: dose 10 mg/kg; in short: as §1
[5] = system: Mus musculus; assay: Antiinflammatory activity in ICR mouse assessed as inhibition of carrageenan-induced decrease in SOD activity in liver at 10 mg/kg, ip administered 30 mins before carrageenan challenge measured after 5 hrs; format: functional, organism-based; parameters: dose 10 mg/kg; in short: as §1
[6] = system: Mus musculus; assay: Antiinflammatory activity in ICR mouse assessed as inhibition of carrageenan-induced paw edema at 10 mg/kg, ip administered 30 mins before carrageenan challenge measured after 3 hrs by plethysmometer analysis; format: functional, organism-based; parameters: dose 10 mg/kg
In short: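 Male ICR mice (n = 6) received saline, indomethacin 10 mg/kg or drug i.p. 30 min before 50 μL of 1% carrageenan in the right hind paw. Paw volume was read by plethysmometer immediately and at 1−5 h. Swelling was expressed as the ratio of right paw volume after carrageenan to volume before.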

[7] = system: Mus musculus; assay: Antiinflammatory activity in ICR mouse assessed as inhibition of carrageenan-induced COX2 protein expression in paw at 10 mg/kg, ip administered 30 mins before carrageenan challenge by Western blotting relative to control; format: functional; settings: route intraperitoneal; in short: as §2
[8] = system: Mus musculus; assay: Antiinflammatory activity in ICR mouse assessed as inhibition of carrageenan-induced malondialdehyde level in paw serum at 10 mg/kg, ip administered 30 mins before carrageenan challenge measured after 5 hrs by TRARS method; format: functional, organism-based; parameters: dose 10 mg/kg
In short: (§3)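 Carrageenan (1%, 50 μL intraplantar) given to ICR mice 30 min after i.p. dosing; right hind paws dissected at end and kept at −80 °C. Malondialdehyde measured by thiobarbituric acid reaction under acidic high-temperature conditions, red TBARS complex read at 532 nm.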

[9] = system: Mus musculus; assay: Antiinflammatory activity in ICR mouse assessed as inhibition of carrageenan-induced neutrophil infiltration in paw at 10 mg/kg, ip administered 30 mins before carrageenan challenge; format: functional, organism-based; parameters: dose 10 mg/kg
[10] = system: RAW264.7; assay: Antiinflammatory activity in mouse RAW264.7 cells assessed as inhibition of LPS-induced iNOS expression at 5 to 10 ug/ml by Western blotting; format: functional, cell-based
In short: (§4)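 RAW264.7 macrophages in DMEM with 10% FBS were pretreated 1 h with drug (0−10 μg/mL), then co-stimulated with 100 ng/mL LPS for 24 h. Lysates (ice-cold Triton lysis buffer, pH 7.9) were blotted for iNOS or COX-2, with about 30 μg protein per lane and ECL detection. Bands normalized to β-actin, expressed relative to the LPS-only group as 100%.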

[11] = system: Mus musculus; assay: Antiinflammatory activity in ICR mouse assessed as inhibition of carrageenan-induced decrease in GPx activity in liver at 5 mg/kg, ip administered 30 mins before carrageenan challenge measured after 5 hrs; format: functional, organism-based; parameters: dose 5 mg/kg; in short: as §1
[12] = Cytotoxicity against human breast cancer cells; format: functional, cell-based; settings: Cancer cell lines
[13] = system: RAW264.7; assay: Antiinflammatory activity in mouse RAW264.7 cells assessed as inhibition of LPS-induced nitric oxide production treated 1 hr before LPS challenge measured after 24 hrs by Griess method; format: functional, cell-based
In short: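 RAW264.7 cells preincubated 1 h with drug at 0, 1, 5 or 10 μg/mL, then co-treated with 100 ng/mL LPS at 37 °C for 24 h. Culture medium mixed 1:1 with Griess reagent (1% sulfanilamide, 0.1% naphthyl ethylenediamine, 5% phosphoric acid), 10 min at room temperature, absorbance 540 nm against a nitrite standard curve.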

[14] = system: Mus musculus; assay: Antiinflammatory activity in ICR mouse assessed as inhibition of carrageenan-induced decrease in CAT activity in liver at 5 mg/kg, ip administered 30 mins before carrageenan challenge measured after 5 hrs; format: functional, organism-based; parameters: dose 5 mg/kg; in short: as §1
[15] = system: RAW264.7; assay: Antiinflammatory activity in mouse RAW264.7 cells assessed as inhibition of LPS-induced COX2 expression at 5 to 10 ug/ml by Western blotting; format: functional, cell-based; in short: as §4
[16] = system: Mus musculus; assay: Antiinflammatory activity in ICR mouse assessed as inhibition of carrageenan-induced malondialdehyde level in paw serum at 1 mg/kg, ip administered 30 mins before carrageenan challenge measured after 5 hrs by TRARS method; format: functional, organism-based; parameters: dose 1 mg/kg; in short: as §3
[17] = system: Mus musculus; assay: Antiinflammatory activity in ICR mouse assessed as inhibition of carrageenan-induced nitric oxide level in paw serum at 1 to 10 mg/kg, ip administered 30 mins before carrageenan challenge measured after 5 hrs by Griess method; format: functional, organism-based
In short: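 Mice pretreated i.p. 30 min before intraplantar 1% carrageenan; samples taken 5 h after injection. Homogenates diluted fourfold in water, deproteinized with zinc sulfate to a final 15 mg/mL, centrifuged at 10000g for 5 min. Supernatant mixed 1:1 with Griess reagent, 10 min at room temperature, A540. Nitrite quantified against a sodium nitrite standard curve.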

[18] = system: Mus musculus; assay: Antiinflammatory activity in ICR mouse assessed as inhibition of carrageenan-induced TNFalpha level in paw serum at 5 to 10 mg/kg, ip administered 30 mins before carrageenan challenge measured after 5 hrs by ELISA
[19] = system: PBMC; assay: Cytotoxicity against human PBMC; format: cell-based
[20] = Cytotoxicity against human leukemia cells; format: functional, cell-based; settings: Leukemia cell
[21] = system: HCT-116; assay: Cytotoxicity against human HCT116 cells; format: functional, cell-based
[22] = system: RAW264.7; assay: Cytotoxicity against LPS-stimulated mouse RAW264.7 cells assessed as cell viability at 10 ug/ml treated 1 hr before LPS challenge measured after 24 hrs by MTT assay; format: cell-based; settings: raw264.7, 24 h
In short: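 RAW264.7 cells (2 × 10^5/well) grown 1 day to near confluence, pretreated 1 h with drug (0−10 μg/mL), then co-stimulated with 100 ng/mL LPS for 24 h. After DPBS washes, cells got 0.5 mg/mL MTT for 2 h at 37 °C, then DMSO for 30 min, and absorbance was read at 570 nm.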

[23] = system: Mus musculus; assay: Antiinflammatory activity in ICR mouse assessed as inhibition of carrageenan-induced malondialdehyde level in paw at 10 mg/kg, ip administered 30 mins before carrageenan challenge by TRARS method; format: functional, organism-based; parameters: dose 10 mg/kg; in short: as §3
[24] = system: Mus musculus; assay: Antiinflammatory activity in ICR mouse assessed as inhibition of carrageenan-induced decrease in SOD activity in liver at 5 mg/kg, ip administered 30 mins before carrageenan challenge measured after 5 hrs; format: functional, organism-based; parameters: dose 5 mg/kg; in short: as §1

With COc1ccc2c(c1)c(CC(=O)O)c(C)n2C(=O)c1ccc(Cl)cc1 [INDOMETHACIN] the inhibition [1] was “Active”, the inhibition in vivo at 10 mg/kg [2] was 61.5% and the inhibition [3] was “Active”. The inhibition [4] was “Active”, the inhibition [5] was “Active” and the inhibition [6] was “Active”. The inhibition in vivo at 10 mg/kg [7] was 58.1%, the inhibition [8] was “Active” and the inhibition [9] was “Active”.
In the case of C=C[C@](C)(O)CC[C@@H]1[C@@]2(C)CCCC(C)(C)[C@@H]2CC[C@@]1(C)O [SCLAREOL], the inhibition [10] is reported as “Active”, the inhibition [11] is reported as “Active” and the IC50 [12] is reported as 7 µg/mL (≈ 22.7 µM). For the same compound, the inhibition [13] was “Dose-dependent effect”, the inhibition [14] was “Active” and the inhibition [15] was “Active”. The inhibition in vivo at 10 mg/kg [2] was 69.6%, the inhibition [16] was “Active” and the inhibition [17] was “Active”. For the same compound, the inhibition [18] was “Active”, the IC50 [19] was 10.7 µg/mL (≈ 34.7 µM) and the IC50 [20] was 6 µg/mL (≈ 19.4 µM). For the same compound, the IC50 [21] was 10.6 µg/mL (≈ 34.4 µM), the Activity [22] was “Non-toxic” and the inhibition [6] was “Active”. For the same compound, the inhibition [23] was “Active”, the inhibition [24] was “Active” and the inhibition in vivo at 10 mg/kg [7] was 70.3%. For the same compound, the inhibition [9] was “Active”.
